≈ marks a conversion by molar mass, not a printed value.
Legend:
[1] = Metabolic stability in human liver microsomes; format: ADME, Microsome
Cytochrome P450 3A4 = Cytochrome P450 3A4 (Homo sapiens, UniProt P08684); assay: Inhibition of CYP3A4; format: ADME
In short: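 Recombinant CYP3A4 in microsomes from transfected cells expressing only that isoform, with the fluorescent substrate BFC; ketoconazole as positive control. IC50 determined; compounds with IC50 < 30 µM run in two or three experiments.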

Homo sapiens = species on record: Homo sapiens; assay: Selectivity for human adenosine A2A receptor over human adenosine A1 receptor
In short: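 Ki ratio from radioligand displacement in HEK293 cells expressing human receptors. A2A uses [3H]-ZM241385 and A1 uses [3H]-DPCPX. A standard antagonist is included on each plate. Geometric means of 3–6 independent experiments, SD ≤20%.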

Adenosine receptor A2a [2] = biological target: T1, Adenosine receptor A2a (Homo sapiens, UniProt P29274); assay: Displacement of [3H]ZM241385 from human adenosine A2A receptor expressed in HEK293 cells; format: cell-based
T1 sequence (P29274 whole entry): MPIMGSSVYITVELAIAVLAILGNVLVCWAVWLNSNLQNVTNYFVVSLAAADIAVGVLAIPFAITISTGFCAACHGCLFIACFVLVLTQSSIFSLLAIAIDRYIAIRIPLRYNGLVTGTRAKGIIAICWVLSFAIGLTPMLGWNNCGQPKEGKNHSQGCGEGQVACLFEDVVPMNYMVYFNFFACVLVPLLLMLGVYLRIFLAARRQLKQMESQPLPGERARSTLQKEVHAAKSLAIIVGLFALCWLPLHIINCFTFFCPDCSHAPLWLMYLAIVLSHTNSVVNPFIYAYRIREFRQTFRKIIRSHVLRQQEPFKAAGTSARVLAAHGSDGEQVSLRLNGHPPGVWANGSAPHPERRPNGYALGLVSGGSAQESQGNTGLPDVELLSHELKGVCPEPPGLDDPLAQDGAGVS

[3] = Solubility in buffer solution at pH 2; format: physicochemical
In short: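 About 1 mg of solid is weighed into pH 2.00 buffer solution, sonicated 10 min, shaken overnight and centrifuged. The supernatant is quantified by HPLC against a standard curve of known dilutions of authentic sample.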

Adenosine receptor A2a [4] = biological target: T1, Adenosine receptor A2a; assay: Antagonist activity at human adenosine A2A receptor expressed in HEK293 cells by cAMP assay; format: functional, cell-based
Cytochrome P450 2D6 = Cytochrome P450 2D6 (Homo sapiens, UniProt P10635); assay: Inhibition of CYP2D6; format: ADME
Sequence of Cytochrome P450 2D6 (P10635 whole entry): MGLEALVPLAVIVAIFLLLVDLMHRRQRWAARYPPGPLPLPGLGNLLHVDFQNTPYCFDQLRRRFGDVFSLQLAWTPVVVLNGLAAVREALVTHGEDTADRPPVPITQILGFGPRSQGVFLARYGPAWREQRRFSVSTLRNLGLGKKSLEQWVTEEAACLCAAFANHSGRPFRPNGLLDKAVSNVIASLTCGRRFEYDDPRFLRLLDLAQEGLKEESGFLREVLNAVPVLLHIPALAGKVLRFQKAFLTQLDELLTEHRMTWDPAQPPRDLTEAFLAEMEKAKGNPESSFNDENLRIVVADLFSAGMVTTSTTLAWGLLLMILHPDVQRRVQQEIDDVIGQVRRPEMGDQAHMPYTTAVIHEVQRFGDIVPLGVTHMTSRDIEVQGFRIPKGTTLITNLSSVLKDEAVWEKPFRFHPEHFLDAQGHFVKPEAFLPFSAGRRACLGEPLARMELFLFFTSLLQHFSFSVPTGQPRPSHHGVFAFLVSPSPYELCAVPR
In short: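 Recombinant CYP2D6 in microsomes from transfected cells, with the fluorescent substrate AMMC; quinidine as positive control. IC50 determined; compounds with IC50 < 30 μM assayed in two or three experiments.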

[5] = biological target: Voltage-gated inwardly rectifying potassium channel KCNH2 (Homo sapiens, UniProt Q12809); assay: Inhibition of human ERG expressed in HEK cells assessed as effect on electric current by patch clamp assay; format: cell-based, HEK293
Sequence of Voltage-gated inwardly rectifying potassium channel KCNH2 (Q12809 whole entry): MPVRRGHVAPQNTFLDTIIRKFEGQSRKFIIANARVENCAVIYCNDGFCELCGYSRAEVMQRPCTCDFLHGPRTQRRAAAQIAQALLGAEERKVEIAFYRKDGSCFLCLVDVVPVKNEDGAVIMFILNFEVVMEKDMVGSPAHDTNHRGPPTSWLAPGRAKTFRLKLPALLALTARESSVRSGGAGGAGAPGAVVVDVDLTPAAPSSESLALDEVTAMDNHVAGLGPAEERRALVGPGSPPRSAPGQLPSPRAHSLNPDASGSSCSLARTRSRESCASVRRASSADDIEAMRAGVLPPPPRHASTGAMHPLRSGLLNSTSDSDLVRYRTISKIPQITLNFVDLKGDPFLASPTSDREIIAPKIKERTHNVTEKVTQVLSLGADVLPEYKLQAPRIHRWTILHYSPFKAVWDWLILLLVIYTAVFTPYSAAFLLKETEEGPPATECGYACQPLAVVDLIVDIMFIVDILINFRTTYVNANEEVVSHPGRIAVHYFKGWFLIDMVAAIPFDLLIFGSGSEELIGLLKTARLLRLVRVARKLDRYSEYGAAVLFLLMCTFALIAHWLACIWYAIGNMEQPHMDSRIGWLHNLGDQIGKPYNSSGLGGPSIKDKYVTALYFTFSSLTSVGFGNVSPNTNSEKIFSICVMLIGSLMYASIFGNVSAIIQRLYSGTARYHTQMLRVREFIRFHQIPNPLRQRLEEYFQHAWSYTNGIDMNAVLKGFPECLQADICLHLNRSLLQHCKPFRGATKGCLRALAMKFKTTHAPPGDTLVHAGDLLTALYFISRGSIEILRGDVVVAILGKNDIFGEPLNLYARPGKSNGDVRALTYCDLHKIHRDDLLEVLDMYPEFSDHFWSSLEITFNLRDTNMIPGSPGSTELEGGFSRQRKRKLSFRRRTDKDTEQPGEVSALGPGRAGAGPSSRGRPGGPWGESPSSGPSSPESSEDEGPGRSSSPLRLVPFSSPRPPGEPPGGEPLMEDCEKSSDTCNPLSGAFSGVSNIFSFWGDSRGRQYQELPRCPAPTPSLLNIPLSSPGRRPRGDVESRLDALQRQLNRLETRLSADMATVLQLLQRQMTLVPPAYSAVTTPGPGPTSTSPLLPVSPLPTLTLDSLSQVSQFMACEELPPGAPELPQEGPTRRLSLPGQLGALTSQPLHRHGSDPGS
In short: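 hERG potassium current was recorded by patch clamp in a HEK cell line stably carrying hERG. Each compound was applied at six concentrations (0.1 nM, 1 nM, 10 nM, 100 nM, 1 μM, 10 μM), and its effect on current was read at the end of a 5-min application. Cisapride (30 nM) served as positive control.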

Sequence of Cytochrome P450 3A4 (P08684 whole entry, canonical isoform): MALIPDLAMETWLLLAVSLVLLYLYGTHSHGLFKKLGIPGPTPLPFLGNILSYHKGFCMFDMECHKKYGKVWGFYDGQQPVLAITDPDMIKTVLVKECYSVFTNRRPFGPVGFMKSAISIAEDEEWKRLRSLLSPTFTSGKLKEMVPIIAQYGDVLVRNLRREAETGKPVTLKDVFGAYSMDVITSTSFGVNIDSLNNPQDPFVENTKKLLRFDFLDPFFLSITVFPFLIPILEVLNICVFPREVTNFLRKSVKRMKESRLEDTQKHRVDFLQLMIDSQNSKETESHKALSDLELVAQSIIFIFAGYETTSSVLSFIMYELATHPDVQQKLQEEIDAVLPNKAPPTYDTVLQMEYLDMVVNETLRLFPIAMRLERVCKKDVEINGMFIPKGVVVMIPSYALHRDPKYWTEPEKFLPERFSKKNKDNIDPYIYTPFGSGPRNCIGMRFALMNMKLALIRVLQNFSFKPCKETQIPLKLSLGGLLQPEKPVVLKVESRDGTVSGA

| Compound | IC50 (Cytochrome P450 3A4) [nM] | Selectivity ratio (Homo sapiens) | Ki (Adenosine receptor A2a [2]) [nM] | other results |
| --- | --- | --- | --- | --- |
| Cc1cc(C)n(-c2cc(NC(=O)Cc3ccc(S(C)(=O)=O)cc3)nc(-c3ccccn3)n2)n1 | > 10000 | 148 | 1 | solubility [3]: 500 µg/mL (≈ 1080 µM); CLint scaled [1]: 7 mL/min/kg; IC50 (Adenosine receptor A2a [4]): 100 nM |
| COc1cc(CC(=O)Nc2cc(-n3nc(C)cc3C)nc(-c3ccc(C)o3)n2)cc(OC)c1 | > 5000 | 487 | 2 | solubility [3]: < 100 µg/mL; CLint scaled [1]: 78 mL/min/kg; IC50 (Cytochrome P450 2D6): > 5000 nM; IC50 [5]: > 3000 nM |
| COc1ccc(CC(=O)Nc2cc(-n3nc(C)cc3C)nc(-c3ccccn3)n2)cc1 | 1800 | 66 | 1 |  |
| COc1ccc(CC(=O)Nc2cc(-c3nccs3)nc(-c3ccccn3)n2)cc1 |  | 18 | 1 |  |
| COc1ccc(CC(=O)Nc2cc(-n3nc(C)cc3C)nc(-c3ccc(C)o3)n2)cc1C |  | 411 | 3 |  |
| Cc1cc(C)n(-c2cc(NC(=O)Cc3ccc(CN4CCOCC4)cc3)nc(-c3ccc(C)o3)n2)n1 |  | 179 | 0.8 |  |
| Cc1cc(C)n(-c2cc(NC(=O)Cc3cc(F)cc(F)c3)nc(-c3ccc(C)o3)n2)n1 |  | 126 | 5 |  |
| COc1ccc(CC(=O)Nc2cc(-n3cccn3)nc(-c3ccc(C)o3)n2)cc1 |  | 12 | 10 |  |
| Cc1cc(C)n(-c2cc(NC(=O)Cc3ccc(N(C)C)cc3)nc(-c3ccc(C)o3)n2)n1 |  | 162 | 2 |  |
| Cc1cc(C)n(-c2cc(NC(=O)Cc3ccc(CN(C)C)cc3)nc(-c3ccc(C)o3)n2)n1 |  | 80 | 0.2 |  |
| Cc1cc(C)n(-c2cc(NC(=O)Cc3ccc(F)c(F)c3)nc(-c3ccc(C)o3)n2)n1 |  | 152 | 5 |  |
| COc1ccc(CC(=O)Nc2cc(-n3nc(C)cc3C)nc(-c3ccc(C)o3)n2)cc1 |  | 61 | 4 |  |
| COc1ccc(CC(=O)Nc2cc(-c3nccs3)nc(-c3ccc(C)o3)n2)cc1 |  | 12 | 6 |  |

Now from value to molecule, other results behind:

| IC50 (Cytochrome P450 3A4) [nM] | Selectivity ratio (Homo sapiens) | Ki (Adenosine receptor A2a [2]) [nM] | Compound | other results |
| --- | --- | --- | --- | --- |
| > 10000 | 186 | 3 | Cc1cc(C)cc(CC(=O)Nc2cc(-n3nc(C)cc3C)nc(-c3ccccn3)n2)c1 | CLint scaled [1]: 113 mL/min/kg |
|  | 129 | 3 | COc1ccc(CC(=O)Nc2cc(-n3nc(C)cc3C)nc(-c3ccc(C)o3)n2)cc1F |  |
|  | 180 | 2 | COc1ccc(CC(=O)Nc2cc(-n3nc(C)cc3C)nc(-c3ccc(C)o3)n2)cc1OC |  |
|  | 90 | 5 | Cc1cc(C)n(-c2cc(NC(=O)Cc3ccc(NS(C)(=O)=O)cc3)nc(-c3ccc(C)o3)n2)n1 |  |
| 1300 | 477 | 1 | COc1cc(CC(=O)Nc2cc(-n3nc(C)cc3C)nc(-c3ccccn3)n2)cc(OC)c1 |  |
| 7000 | 257 | 1 | CCOc1ccc(CC(=O)Nc2cc(-n3nc(C)cc3C)nc(-c3ccccn3)n2)cc1OC | CLint scaled [1]: 47 mL/min/kg |
